Converted amounts (≈) assume the structure as drawn. “And” between values parts separate entries of the source, which are not always exact repeats. Equal values may be shown once. The source made the active and inactive calls. The rule behind the calls is not given here.
Assays:
[1] = tested on: Yersinia pseudotuberculosis; assay: Inhibition of type 3 secretion in Yersinia pseudotuberculosis at 10 uM by reporter gene assay
Summary of the method: (§1)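 Y. pseudotuberculosis T3S-linked reporter-gene screen, luminescence read on filter-based plate reader; compounds added from DMSO solutions. Tested at 10, 20, 50 and 100 µM, expressed as percent inhibition. EC50 taken from dose-response curves. Activity also checked with detergent present to exclude aggregation.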

[2] = tested on: Yersinia pseudotuberculosis; assay: Inhibition of type 3 secretion in Yersinia pseudotuberculosis at 20 uM by reporter gene assay; summary of the method: as §1
[3] = tested on: Yersinia pseudotuberculosis; assay: Inhibition of type 3 secretion in Yersinia pseudotuberculosis at 50 uM by reporter gene assay; summary of the method: as §1
[4] = tested on: Yersinia pseudotuberculosis; assay: Inhibition of type 3 secretion in Yersinia pseudotuberculosis at 100 uM by reporter gene assay; summary of the method: as §1
[5] = tested on: Chlamydia trachomatis; assay: Antibacterial activity against Chlamydia trachomatis infected in HeLa cells at 50 uM up to 6 hrs; type: functional, organism-based
[6] = Cytotoxicity against human HeLa cells assessed as cell viability at 2 time MIC; type: cell-based; conditions: read-out: Activity
[7] = tested on: Chlamydia trachomatis; assay: Antibacterial activity against Chlamydia trachomatis infected in HeLa cells; type: functional
Summary of the method: (§2)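 HeLa cells infected with C. trachomatis […] and incubated with compound in a dilution series, with a DMSO-treated control. Chlamydial inclusions are immunostained green and HeLa cells counterstained red. Inclusion size and number and HeLa cell morphology are judged by fluorescence microscopy. MIC is read from the absence of visible inclusions.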

[8] = molecular target: Tyrosine-protein phosphatase YopH (Yersinia pseudotuberculosis serotype I (strain IP32953)) (UniProt P08538); assay: Inhibition of Yersinia pseudotuberculosis phosphatase activity of secreted YopH at 10 uM
Summary of the method: (§3)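 Phosphatase activity of YopH secreted by Y. pseudotuberculosis, measured at 10, 20, 50 and 100 µM; expressed as percent inhibition. Some runs used HCl salt form.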

[9] = molecular target: Tyrosine-protein phosphatase YopH (Yersinia pseudotuberculosis serotype I (strain IP32953)) (UniProt P08538); assay: Inhibition of Yersinia pseudotuberculosis phosphatase activity of secreted YopH at 20 uM; summary of the method: as §3
[10] = molecular target: Tyrosine-protein phosphatase YopH (Yersinia pseudotuberculosis serotype I (strain IP32953)) (UniProt P08538); assay: Inhibition of Yersinia pseudotuberculosis phosphatase activity of secreted YopH at 50 uM; summary of the method: as §3
[11] = molecular target: Tyrosine-protein phosphatase YopH (Yersinia pseudotuberculosis serotype I (strain IP32953)) (UniProt P08538); assay: Inhibition of Yersinia pseudotuberculosis phosphatase activity of secreted YopH at 100 uM; summary of the method: as §3
[12] = (§4) Inhibition of type 3 secretion in Yersinia pseudotuberculosis by reporter gene assay; summary of the method: as §1
[13] = tested on: Yersinia pseudotuberculosis; assay: as §4; summary of the method: as §1
[14] = molecular target: Tyrosine-protein phosphatase YopH (Yersinia pseudotuberculosis serotype I (strain IP32953)) (UniProt P08538); assay: Inhibition of Yersinia pseudotuberculosis phosphatase activity of secreted YopH; summary of the method: as §3
[15] = tested on: Yersinia pseudotuberculosis; assay: Antibacterial activity against wild type Yersinia pseudotuberculosis infected in mouse J774 cells assessed as increase of host cell viability at 3.1 to 25 uM; type: functional, organism-based
Summary of the method: (§5)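 J774 macrophages infected with Y. pseudotuberculosis, wild-type (pIB102) or T3S-deficient mutant (pIB604); uninfected control included. Viability read with CalceinAM fluorescence (green conversion in healthy cells). 100% = uninfected cells given DMSO alone.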

[16] = tested on: Yersinia pseudotuberculosis; assay: Antibacterial activity against T3S deficient Yersinia pseudotuberculosis infected in mouse J774 cells assessed as increase of host cell viability at 3.1 to 25 uM; type: functional, organism-based; summary of the method: as §5
[17] = tested on: J774; assay: Cytotoxicity against mouse J774 cells assessed as cell viability at 3.1 to 25 uM; type: cell-based; conditions: j774, 25 µM
[18] = tested on: Chlamydia trachomatis; assay: Antibacterial activity against Chlamydia trachomatis infected in HeLa cells at 100 uM up to 6 hrs; type: functional, organism-based
[19] = tested on: Chlamydia trachomatis; assay: Antibacterial activity against Chlamydia trachomatis infected in HeLa cells assessed as reduction of inclusions size at 1.56 uM by fluorescence microscopy analysis; type: functional, organism-based; summary of the method: as §2
[20] = tested on: HeLa; assay: Cytotoxicity against human HeLa cells assessed as visible inclusions by fluorescence microscopy; type: cell-based; summary of the method: as §2
[21] = tested on: HeLa; assay: Cytotoxicity against human HeLa cells assessed as change in morphology by fluorescence microscopy; type: cell-based; summary of the method: as §2

Chain of Tyrosine-protein phosphatase YopH (Yersinia pseudotuberculosis serotype I (strain IP32953)) (P08538 whole entry): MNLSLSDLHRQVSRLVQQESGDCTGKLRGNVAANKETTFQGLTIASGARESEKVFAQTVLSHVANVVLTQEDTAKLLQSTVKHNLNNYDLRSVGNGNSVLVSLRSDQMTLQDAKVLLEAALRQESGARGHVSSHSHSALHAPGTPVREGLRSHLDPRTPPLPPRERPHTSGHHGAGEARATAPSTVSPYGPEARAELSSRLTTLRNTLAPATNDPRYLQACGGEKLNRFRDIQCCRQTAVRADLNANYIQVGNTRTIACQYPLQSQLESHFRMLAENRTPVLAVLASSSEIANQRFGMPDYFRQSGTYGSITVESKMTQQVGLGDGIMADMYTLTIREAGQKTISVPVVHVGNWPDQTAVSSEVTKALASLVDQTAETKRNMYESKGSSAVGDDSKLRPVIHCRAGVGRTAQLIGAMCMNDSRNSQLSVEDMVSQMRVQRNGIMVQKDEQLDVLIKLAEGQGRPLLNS

Compound: Oc1c(CN2CCN(c3ccccn3)CC2)cc(Cl)c2cccnc12
- inhibition [1]: inactive
- inhibition [2]: inactive
- inhibition [3]: 80%
- inhibition [4]: 98%

Compound: CCOc1ccccc1N1CCN(Cc2cc(Cl)c3cccnc3c2O)CC1
- inhibition [1]: inactive
- inhibition [2]: inactive
- inhibition [3]: 37%
- inhibition [4]: 89%

Compound: O=[N+]([O-])c1ccc(O)c(CN2CCN(c3ccc(Cl)cc3)CC2)c1
- inhibition [1]: inactive
- inhibition [2]: inactive
- inhibition [3]: inactive
- inhibition [4]: inactive

Compound: Oc1c(CN2CCCCC2)cc(Cl)c2cccnc12
- inhibition [1]: inactive
- inhibition [2]: inactive
- inhibition [3]: 8%
- inhibition [4]: 12%

Compound: Oc1c(CN2CCN(c3ccc(F)cc3)CC2)ccc2cccnc12
- inhibition [1]: inactive
- inhibition [2]: inactive
- inhibition [3]: 58%
- inhibition [4]: 95%

Compound: COc1ccccc1N1CCN(Cc2cc([N+](=O)[O-])c3cccnc3c2O)CC1
- inhibition [1]: inactive
- inhibition [2]: 25%
- inhibition [3]: 77%
- inhibition [4]: 85%

Compound: COc1c(CN2CCN(c3ccccc3)CC2)cc(Br)c2cccnc12
- inhibition [1]: inactive
- inhibition [2]: inactive
- inhibition [3]: inactive
- inhibition [4]: inactive

Compound: O=[N+]([O-])c1cc(CN2CCC(c3ccccc3)C2)c(O)c2ncccc12 (racemic)
- Activity [5]: inactive
- viability [6]: 92.1%
- MIC [7]: 12.5 µM (≈ 4.37 µg/mL)
- inhibition [1]: 54%
- inhibition [2]: 79%
- inhibition [3]: 95%
- inhibition [4]: 98%
- inhibition [8]: 47%
- inhibition [9]: 64%
- inhibition [10]: 68%
- inhibition [11]: 69%
- EC50 [12]: 14.6 µM
- inhibition [13]: Dose-dependent effect
- inhibition [14]: Dose-dependent effect
- Activity [15]: Active
- Activity [16]: inactive
- Activity [17]: Toxic

Compound: CC1CN(Cc2cc([N+](=O)[O-])c3cccnc3c2O)CC(C)O1 (stereo not drawn)
- inhibition [1]: inactive
- inhibition [2]: inactive
- inhibition [3]: 76%
- inhibition [4]: 93%

Compound: Oc1c(CN2CCN(c3ccccc3)CC2)cc(Cl)c2cccnc12
- inhibition [1]: inactive
- inhibition [2]: inactive
- inhibition [3]: 14% and 22%

Compound: O=[N+]([O-])c1cc(CN2CCN(c3ccccc3)CC2)c(O)c2ncccc12
- Activity [18]: inactive
- viability [6]: 66.3%
- MIC [7]: 25 µM (≈ 9.11 µg/mL)
- inhibition [1]: 66%
- inhibition [2]: 88%
- inhibition [3]: 94%
- inhibition [4]: 97%
- inhibition [8]: 49%
- inhibition [9]: 73%
- inhibition [10]: 77%
- inhibition [11]: 79%
- EC50 [12]: 12.4 µM
- inhibition [13]: Dose-dependent effect
- inhibition [14]: Dose-dependent effect
- Activity [15]: Active
- Activity [16]: inactive
- Activity [17]: Toxic

Compound: Oc1c(CN2CCN(c3ccc(F)cc3)CC2)cc(Br)c2cccnc12
- inhibition [1]: inactive
- inhibition [2]: inactive
- inhibition [3]: 78%
- inhibition [4]: 89%

Compound: O=[N+]([O-])c1cc(CN2CCN(c3ccc(F)cc3)CC2)c(O)c2ncccc12
- Activity [18]: inactive
- viability [6]: 90.2%
- MIC [7]: 3.13 µM (≈ 1.2 µg/mL)
- inhibition [8]: 17% and 38%
- inhibition [9]: 56% and 66%
- inhibition [10]: 88% and 81%
- inhibition [11]: 94% and 83%
- EC50 [12]: 6.24 µM
- inhibition [13]: Dose-dependent effect
- inhibition [14]: Dose-dependent effect
- Activity [15]: Active
- Activity [16]: inactive
- Activity [17]: Toxic
- Activity [19]: Active
- Activity [20]: Non-toxic
- Activity [21]: Non-toxic

Compound: COc1c(CN2CCN(c3ccccc3)CC2)cc(Cl)c2cccnc12
- inhibition [1]: inactive
- inhibition [2]: inactive
- inhibition [3]: inactive
- inhibition [4]: inactive

Compound: O=[N+]([O-])c1cc(CN2CCN(c3ccccc3)CC2)c(O)c2ccccc12
- inhibition [1]: inactive
- inhibition [2]: inactive
- inhibition [3]: inactive
- inhibition [4]: inactive

Compound: O=[N+]([O-])c1ccc(O)c(CN2CCN(c3ccccc3)CC2)c1
- inhibition [1]: inactive
- inhibition [2]: inactive
- inhibition [3]: inactive
- inhibition [4]: inactive

Compound: Oc1c(CN2CCN(c3ccc(F)cc3)CC2)cc(Cl)c2cccnc12
- inhibition [1]: inactive
- inhibition [2]: inactive
- inhibition [3]: 93%
- inhibition [4]: 97%

Compound: Cc1cccc(N2CCN(Cc3cc(Br)c4cccnc4c3O)CC2)c1
- inhibition [1]: inactive
- inhibition [2]: inactive
- inhibition [3]: 41%
- inhibition [4]: 81%

Compound: CN1CCN(Cc2cc(Cl)c3cccnc3c2O)CC1
- inhibition [1]: inactive
- inhibition [2]: inactive
- inhibition [3]: inactive
- inhibition [4]: 48%

Reference: ChEMBL document CHEMBL2021762, “Derivatives of 8-hydroxyquinoline--antibacterial agents that target intra- and extracellular Gram-negative pathogens” (Bioorg Med Chem Lett, 2012)
